# Data taken from paper PMC5006629 (Chemical & pharmaceutical bulletin, 2013).
# Read-outs that look alike come from different tables or passages of the source.
# Legend:
# [1] = system: human HT-29 colon tumor cell line; assay: HT-29 tumor cell growth inhibition; assay type: cell-based
# Summary of the method: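 Human HT-29 colon tumour cells. Two-stage screen: test compounds first tested at one concentration in triplicate for % growth inhibition.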
# PDE3B = PDE3B (Homo sapiens, UniProt Q13370); assay type: biochemical
# Chain of PDE3B (Q13370 whole entry): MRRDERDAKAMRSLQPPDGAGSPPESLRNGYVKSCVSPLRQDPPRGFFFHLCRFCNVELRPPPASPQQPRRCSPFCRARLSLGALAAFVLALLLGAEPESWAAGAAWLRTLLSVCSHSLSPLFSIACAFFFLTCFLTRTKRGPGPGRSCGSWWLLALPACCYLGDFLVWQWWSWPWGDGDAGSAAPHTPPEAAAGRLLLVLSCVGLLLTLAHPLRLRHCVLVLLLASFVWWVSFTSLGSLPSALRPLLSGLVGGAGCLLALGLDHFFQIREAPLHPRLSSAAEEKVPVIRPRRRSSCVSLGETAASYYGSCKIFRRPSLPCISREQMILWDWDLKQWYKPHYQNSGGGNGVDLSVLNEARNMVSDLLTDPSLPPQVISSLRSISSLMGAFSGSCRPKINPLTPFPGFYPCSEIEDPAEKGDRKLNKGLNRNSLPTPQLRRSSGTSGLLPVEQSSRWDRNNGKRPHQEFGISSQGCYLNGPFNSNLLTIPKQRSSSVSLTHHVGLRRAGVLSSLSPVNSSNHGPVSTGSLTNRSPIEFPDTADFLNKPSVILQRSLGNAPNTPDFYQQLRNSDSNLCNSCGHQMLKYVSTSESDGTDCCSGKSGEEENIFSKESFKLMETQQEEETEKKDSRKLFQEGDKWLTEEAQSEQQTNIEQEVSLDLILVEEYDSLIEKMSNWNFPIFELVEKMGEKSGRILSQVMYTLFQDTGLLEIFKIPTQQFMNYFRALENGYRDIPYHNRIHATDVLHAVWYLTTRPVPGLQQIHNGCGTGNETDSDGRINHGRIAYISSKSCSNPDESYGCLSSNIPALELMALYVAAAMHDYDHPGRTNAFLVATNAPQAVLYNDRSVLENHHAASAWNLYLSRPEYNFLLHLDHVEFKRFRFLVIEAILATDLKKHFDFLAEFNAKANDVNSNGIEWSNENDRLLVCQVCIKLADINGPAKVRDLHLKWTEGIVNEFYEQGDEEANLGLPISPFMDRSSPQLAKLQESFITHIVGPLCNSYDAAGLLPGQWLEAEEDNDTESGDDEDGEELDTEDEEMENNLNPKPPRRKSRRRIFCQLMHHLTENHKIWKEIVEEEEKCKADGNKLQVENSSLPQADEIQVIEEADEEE
# [2] = Homo sapiens, HT-29, read-out: HT-29 growth inhibition: IC50
# [3] = read-out: % PDE3 inhibition at 50 μM, cGMP, substrate cGMP, 50 μM
# [4] = PDE3 inhibition IC50, cAMP, substrate cAMP
# [5] = PDE3 inhibition IC50, cGMP, substrate cGMP
# [6] = read-out: % PDE3 inhibition at 50 μM, cAMP, substrate cAMP, 50 μM
"IC50 [1, 2] [µM]",inhibition at 50 µM (PDE3B; [3]) [%],IC50 (PDE3B; [4]) [µM],IC50 (PDE3B; [5]) [µM],inhibition at 50 µM (PDE3B; [6]) [%],PDE3 inhibition with cAMP as substrate (in words) (PDE3B; substrate cAMP),"IC50 ([1]; read-out: HT-29 growth inhibition: IC50, HT-29 colorectal cancer cell line, 10 concentrations) [µM]","% PDE3 inhibition at 50 μM, cAMP (PDE3B; substrate cAMP, 50 μM) [%]","% PDE3 inhibition at 50 μM, cGMP (PDE3B; substrate cGMP, 50 μM) [%]",Compound,"induction of apoptosis to the HT-29 cell line (in words) ([1]; HT-29 cell line, positive control)","HT-29 growth inhibition: % Growth inhibition at 50 μM ([1]; HT-29 colorectal cancer cell line, 50 μM, triplicate) [%]"
43,≤ 50,,,,,,,,"CCOc1ccccc1-c1cc(-c2cccc(Br)c2)nc(N)c1C#N [Compound 2, 2-Amino-6-(3-bromophenyl)-4-(2-ethoxyphenyl)nicotinonitrile]",,
10.4,75,6.2,10.5,77,,,,,"N#Cc1c(-c2ccccc2Cl)cc(-c2ccccc2Br)[nH]c1=O [Compound 5, 6-(2-Bromophenyl)-4-(2-chlorophenyl)-2-oxo-1,2-dihydropyridine-3-carbonitrile]",,
18.3,85,,10.9,48,did not inhibit PDE3,,,,"CCOc1ccccc1-c1cc(-c2cccc(Br)c2)nc2ncnc(N)c12 [Compound 6, 7-(3-Bromophenyl)-5-(2-ethoxyphenyl)pyrido[2,3-d]pyrimidin-4-amine]",,
32,85,35.6,13.4,55,,,,,"COc1ccccc1-c1cc(-c2ccc(-c3ccc(Br)cc3)cc2)nc(N)c1C#N [Compound 3, 2-Amino-6-(4′-bromobiphenyl-4-yl)-4-(2-methoxyphenyl)nicotinonitrile]",,
> 50,95,,,77,,,,,"Cc1[nH]c(=O)c(C#N)cc1-c1ccncc1 [Milrinone, reference compound]",inactivity,
,,,,,,15.5,70,72,"6-(2-Bromophenyl)-4-(2-ethoxyphenyl)-2-oxo-1,2-dihydropyridine-3-carbonitrile [Compound 4]",,68
1.34,78.6,24.2,10.8,62,,,,,"COc1ccccc1-c1cc(-c2cccc(Br)c2)nc2nc[nH]c(=O)c12 [Compound 7, 7-(3-Bromophenyl)-5-(2-methoxyphenyl)pyrido[2,3-d]pyrimidin-4(3H)-one]",,
,105,,4,≤ 50,,,,,"COc1ccccc1-c1cc(-c2cccc(Br)c2)nc(N)c1C#N [Compound 1, 2-Amino-6-(3-bromophenyl)-4-(2-methoxyphenyl)nicotinonitrile]",,
